Reference: ChEMBL document CHEMBL4118207, “Docking Screens for Dual Inhibitors of Disparate Drug Targets for Parkinson's Disease” (J Med Chem, 2018)
pIC50, pKi: −log10 of the molar value. The source made the active and inactive calls. No cut-off for these calls is given here.

Assays:
Adenosine receptor A2a [1] = target: T1, Adenosine receptor A2a (Homo sapiens, UniProt P29274); assay: Displacement of [3H]ZM241385 from A2A receptor in human HeLa cell membranes at 10 uM after 30 mins by beta-scintillation counting method
Adenosine receptor A2a [2] = target: T1, Adenosine receptor A2a; assay: Displacement of [3H]ZM241385 from A2A receptor in human HeLa cell membranes after 30 mins by beta-scintillation counting method
[3] = target: T2, Amine oxidase [flavin-containing] B (Homo sapiens, UniProt P27338); assay: Inhibition of recombinant human MAO-B expressed in baculovirus infected BTI insect cells at 10 uM using tyramine as substrate preincubated for 30 mins followed by substrate addition measured after 60 mins by amplex red reagent based fluorescence assay; details: 1 h
T2 sequence (P27338 whole entry): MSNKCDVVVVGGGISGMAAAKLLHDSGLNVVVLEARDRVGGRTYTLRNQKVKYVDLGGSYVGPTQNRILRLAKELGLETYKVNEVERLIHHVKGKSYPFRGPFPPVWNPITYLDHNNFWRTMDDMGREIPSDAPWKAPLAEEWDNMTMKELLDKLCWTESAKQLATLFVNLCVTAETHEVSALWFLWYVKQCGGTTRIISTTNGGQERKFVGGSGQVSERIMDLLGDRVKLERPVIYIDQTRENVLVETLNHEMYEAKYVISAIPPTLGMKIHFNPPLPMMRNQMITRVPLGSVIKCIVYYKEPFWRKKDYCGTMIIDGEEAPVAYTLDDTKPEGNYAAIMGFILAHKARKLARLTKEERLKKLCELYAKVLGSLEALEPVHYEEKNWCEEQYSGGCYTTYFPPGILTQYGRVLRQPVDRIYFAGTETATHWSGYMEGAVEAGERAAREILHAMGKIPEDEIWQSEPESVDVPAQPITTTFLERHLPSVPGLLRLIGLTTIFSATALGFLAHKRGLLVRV
Outline: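 Human recombinant MAO-B (final 1 U/mL) in 50 mM Tris-HCl pH 7.5, 0.05% CHAPS, 1% DMSO. Compound added from DMSO stock and pre-incubated 30 min at room temperature. Reaction started with tyramine (10 µM in 2-fold mix) and run 60 min at room temperature. HRP (final 0.1 U/mL) plus Amplex Red (final 10 µM) added; resorufin read at ex 535/em 590 nm over 30 min.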

[4] = target: T2, Amine oxidase [flavin-containing] B; assay: Inhibition of recombinant human MAO-B expressed in baculovirus infected BTI insect cells at 30 uM using tyramine as substrate preincubated for 30 mins followed by substrate addition measured after 60 mins by amplex red reagent based fluorescence assay relative to control; details: 1 h
[5] = target: T2, Amine oxidase [flavin-containing] B; assay: Inhibition of recombinant human MAO-B expressed in baculovirus infected BTI insect cells using tyramine as substrate preincubated for 30 mins followed by substrate addition measured after 60 mins by amplex red reagent based fluorescence assay
Outline: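 Recombinant human MAO-B, final 1 U/mL, in 50 mM Tris-HCl pH 7.5 with 0.05% CHAPS and 1% DMSO. Compounds dosed acoustically over 10^-9 to 10^-4 range, preincubated 30 min at room temperature. Interference controlled without enzyme, with added H2O2.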

Adenosine receptor A2a [6] = target: T1, Adenosine receptor A2a; assay: Displacement of [3H]ZM241385 from A2A receptor in human HeLa cell membranes at 30 uM after 30 mins by beta-scintillation counting method relative to control
SH-SY5Y = assay: Cytoprotection against 6-OHDA-induced neurotoxicity in human SH-SY5Y cells assessed as reduction in 6-OHDA-induced cell viability decrease at 0.15 uM preincubated for 3 hrs followed by 6-OHDA addition measured after 24 hrs by resazurin dye based assay relative to control; format: functional
Outline: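 Human SH-SY5Y cells seeded 2.5 x 10^4/well in phenol-red-free DMEM with 1% FBS and 10 µM retinoic acid for 72 h to differentiate. Compound (0.1% v/v DMSO) pretreatment 3 h, then freshly prepared 20 µM 6-OHDA in saline/0.007% ascorbic acid for 24 h. Resazurin (0.02 mg/mL final) added for 2 h as the viability read-out.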

Adenosine receptor A2a [7] = target: T1, Adenosine receptor A2a; assay: Antagonist activity at human A2A receptor expressed in CHO cells assessed as inhibition of NECA-stimulated cAMP accumulation at 1 uM preincubated for 15 mins followed by NECA addition measured after 15 mins by enzyme immunoassay; format: functional, cell-based
Outline: (§1)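 CHO cells stably transfected with human A2A receptor, seeded 10^4 cells/well 24 h before assay. Washed in DMEM/F-12 with 25 mM Hepes pH 7.4, then switched to the same buffer plus 20 µM rolipram. Compound preincubated 15 min at 37 °C, NECA added at several concentrations for 15 min at 37 °C. cAMP measured by enzyme immunoassay.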

[8] = target: T2, Amine oxidase [flavin-containing] B; assay: Inhibition of recombinant human MAO-B expressed in baculovirus infected BTI insect cells using tyramine as substrate preincubated for 30 mins followed by substrate addition measured after 60 mins in presence of Triton X-100 by amplex red reagent based fluorescence assay; details: 1 h
Adenosine receptor A2a [9] = target: T1, Adenosine receptor A2a; assay: Antagonist activity at human A2A receptor expressed in CHO cells assessed as inhibition of NECA-stimulated cAMP accumulation at 100 nM preincubated for 15 mins followed by NECA addition measured after 15 mins by enzyme immunoassay; format: functional, cell-based; outline: as §1

T1 sequence (P29274 whole entry): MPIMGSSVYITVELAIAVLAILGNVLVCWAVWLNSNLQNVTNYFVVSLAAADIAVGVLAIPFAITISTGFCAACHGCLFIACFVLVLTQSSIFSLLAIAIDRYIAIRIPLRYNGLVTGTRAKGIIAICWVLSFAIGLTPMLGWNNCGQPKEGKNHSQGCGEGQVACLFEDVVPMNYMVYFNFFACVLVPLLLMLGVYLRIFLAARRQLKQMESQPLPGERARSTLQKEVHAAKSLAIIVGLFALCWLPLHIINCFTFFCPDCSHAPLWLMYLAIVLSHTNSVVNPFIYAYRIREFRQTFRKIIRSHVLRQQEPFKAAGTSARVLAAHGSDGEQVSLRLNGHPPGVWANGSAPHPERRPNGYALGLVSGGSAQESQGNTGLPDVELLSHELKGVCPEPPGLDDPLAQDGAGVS

inhibition (Adenosine receptor A2a [1])	pKi (Adenosine receptor A2a [2])	SMILES	also measured
inactive	7.64	Nc1nn(-c2ccccc2)nc1C(=O)NCc1ccccc1	
inactive	6.20	Nc1nn(-c2ccccc2Cl)nc1C(=O)CCc1ccccc1	
inactive		Nc1nn(-c2ccccc2)nc1C(=O)O	inhibition (INH) [3]: Not Active
	7.51	Nc1nn(-c2ccccc2)nc1C(=O)OCc1ccccc1	inhibition at 30 µM [4]: > 70%; pIC50 [5]: 6.42; inhibition (Adenosine receptor A2a [6]): > 60%
	5.92	C[C@@H]1Oc2ccc(Nc3ncnc4c3oc3ccccc34)cc2NC1=O	inhibition at 30 µM [4]: > 70%; pIC50 [5]: 5.77; inhibition (Adenosine receptor A2a [6]): > 60%
inactive	5.70	Nc1nn(-c2ccccc2)nc1C(=O)CCc1ccccc1	
inactive	6.28	COc1cccc2nc(NC(=O)c3ccccc3)[nH]c12	
inactive		COc1cccc(C(=O)Nc2nc3ccccc3[nH]2)c1	
inactive		Cc1ccccc1-n1nc(N)c(C(=O)CCc2ccccc2)n1	
		Cn1c(=O)c2c(nc(/C=C/c3cccc(Cl)c3)n2C)n(C)c1=O	Activity (SH-SY5Y): 13%
	7.00	O=C(Nc1nc2cccc(Cl)c2[nH]1)c1ccccc1	inhibition (Adenosine receptor A2a [7]): Active; Activity (SH-SY5Y): 14%
inactive		Cc1ccc2nc(NC(=O)c3ccccc3)[nH]c2c1	
inactive		Cc1ccc(-n2nc(N)c(C(=O)CCc3ccccc3)n2)cc1	
inactive		O=C(Nc1nc2ccccc2[nH]1)c1ccccc1O	
	6.82	Cc1ccc(COC(=O)c2nn(-c3ccccc3)nc2N)cc1	pIC50 [5]: 5.42; inhibition (INH) [8]: Active
inactive	6.60	Cc1cccc(-n2nc(N)c(C(=O)CCc3ccccc3)n2)c1	
	5.57	O=C(Nc1nc2ccccc2[nH]1)c1ccccc1	inhibition at 30 µM [4]: > 70%; pIC50 [5]: 5.30; inhibition (INH) [8]: Active; inhibition (Adenosine receptor A2a [6]): > 60%
inactive		Nc1nn(-c2ccc(Cl)cc2)nc1C(=O)CCc1ccccc1	
	7.31	Cc1ccccc1COC(=O)c1nn(-c2ccccc2)nc1N	pIC50 [5]: 6.30
inactive		Cc1ccccc1C(=O)Nc1nc2ccccc2[nH]1	
inactive		Cc1ccc(C(=O)Nc2nc3ccccc3[nH]2)cc1C	
	7.72	COc1cccc(COC(=O)c2nn(-c3ccccc3)nc2N)c1	inhibition (Adenosine receptor A2a [9]): Active; Activity (SH-SY5Y): 13%; inhibition (Adenosine receptor A2a [6]): > 60%
inactive		Cc1cccc(C(=O)Nc2nc3ccccc3[nH]2)c1	

SMILES	inhibition (Adenosine receptor A2a [1])	pKi (Adenosine receptor A2a [2])	also measured
COc1cccc(CO)c1	inactive		inhibition (INH) [3]: Not Active
Cc1ccc(C(=O)Nc2nc3ccccc3[nH]2)cc1	inactive		
